Activity calls are given as the source filed them. The calls are words filed in the database; no cut-off is given here.
How the values were obtained:
Human betaherpesvirus 5 [1] = experiment: Antiviral activity against ganciclovir-resistant HCMV infected in HFF assessed as reduction in viral plaque formation after 8 days by microscopy; assay type: functional, organism-based; settings: Human betaherpesvirus 5, 192 h
Method in brief: (§1)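 HFF (1 × 10^5/well) infected with GCV-sensitive or GCV-resistant clinical isolates at MOI 0.01. After 1 h, inoculum replaced by methyl cellulose overlay with DMEM, 3% FCS and compound dilutions in duplicate. Incubation 8 days at 37°C, then crystal violet staining and plaque counting by microscope. EC50 derived relative to untreated cells.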

Human betaherpesvirus 5 [2] = experiment: Antiviral activity against ganciclovir-sensitive HCMV infected in HFF assessed as formation of viral capsid type C at 10 uM measured after 72 hrs postinfection by electron microscopy; assay type: functional
Method in brief: (§2)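 HFF (1 × 10^6) infected with GCV-sensitive or GCV-resistant clinical isolates at MOI 1, with or without 10 μM compound. Cells fixed 72 h p.i., embedded, thin-sectioned, and examined by transmission EM at 120 kV. Nuclear A, B and C capsids counted.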

[3] = Cytotoxicity against rat Rat2 cells after 8 days by XTT assay; assay type: cell-based
Method in brief: (§3)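 XTT cell-proliferation read-out after 8 days of exposure at 37°C to varied drug concentrations. Absorbance was read at 492 nm against 650 nm reference, 4 h after adding XTT labeling mixture. CC50 was determined.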

Human betaherpesvirus 5 [4] = experiment: Antiviral activity against ganciclovir-resistant HCMV infected in HFF assessed as formation of viral capsid type A at 10 uM measured after 72 hrs postinfection by electron microscopy; assay type: functional; method in brief: as §2
Human betaherpesvirus 5 [5] = experiment: Antiviral activity against ganciclovir-sensitive HCMV infected in HFF assessed as reduction in viral plaque formation after 8 days by microscopy; assay type: functional, organism-based; settings: Human betaherpesvirus 5, 192 h; method in brief: as §1
[6] = Selectivity index, ratio of CC50 for HFF to EC50 for ganciclovir-sensitive HCMV infected in HFF
Human betaherpesvirus 5 [7] = experiment: Antiviral activity against ganciclovir-sensitive HCMV infected in HFF assessed as formation of viral capsid type A at 10 uM measured after 72 hrs postinfection by electron microscopy; assay type: functional; method in brief: as §2
Human betaherpesvirus 5 [8] = experiment: Antiviral activity against ganciclovir-sensitive HCMV infected in HFF assessed as formation of viral capsid type B at 10 uM measured after 72 hrs postinfection by electron microscopy; assay type: functional; method in brief: as §2
[9] = Cytotoxicity against mouse NIH/3T3 cells after 8 days by XTT assay; assay type: cell-based, NIH3T3; method in brief: as §3
Human betaherpesvirus 5 [10] = experiment: Antiviral activity against ganciclovir-resistant HCMV infected in HFF assessed as formation of viral capsid type C at 10 uM measured after 72 hrs postinfection by electron microscopy; assay type: functional; method in brief: as §2
[11] = Cytotoxicity against HFF after 8 days by XTT assay; assay type: cell-based; settings: human, HFF cells
Method in brief: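 XTT proliferation assay: HFF seeded at 5 × 10^4/well were exposed to a range of drug concentrations for 8 days at 37°C. XTT labeling mixture was then added for 4 h, and absorbance was read at 492 nm (reference 650 nm). CC50 was derived.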

Human betaherpesvirus 5 [12] = experiment: Antiviral activity against HCMV AD169 infected in HFF assessed as viral plaque formation at 5 uM after 8 days by microscopy relative to control; assay type: functional
Method in brief: (§4)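 Plaque reduction with compound at a single concentration of 5 μM. After infection, plaques were counted under a microscope, and inhibition was expressed relative to untreated infected cells.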

[13] = Selectivity index, ratio of CC50 for HFF to EC50 for ganciclovir-resistant HCMV infected in HFF
Method in brief: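 CC50 in HFF (5 × 10^4/well) after 8 days at 37°C with drug dilutions, read by XTT (4 h, A492 with 650 nm reference). EC50 from 8-day plaque reduction in HFF infected with GCV-resistant clinical isolate at MOI 0.01 under methyl cellulose, duplicates, crystal violet staining.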

[14] = system: Murid betaherpesvirus 1 (mouse cytomegalovirus); experiment: Antiviral activity against MCMV Smith infected in NIH 3T3 assessed as viral plaque formation at 5 uM after 8 days by microscopy relative to control
Human alphaherpesvirus 3 = experiment: Antiviral activity against VZV OKA infected in HFF assessed as viral plaque formation at 5 uM after 8 days by microscopy relative to control; assay type: functional; method in brief: as §4
Human betaherpesvirus 5 [15] = experiment: Antiviral activity against ganciclovir-resistant HCMV infected in HFF assessed as cleavage of viral DNA concatemer at 30 uM measured after 72 hrs postinfection by […]; assay type: functional, organism-based
Human alphaherpesvirus 1 = experiment: Antiviral activity against Herpes simplex virus 1 KOS infected in HFF assessed as viral plaque formation at 5 uM after 8 days by microscopy relative to control; assay type: functional; method in brief: as §4
Human betaherpesvirus 5 [16] = experiment: Antiviral activity against ganciclovir-resistant HCMV infected in HFF assessed as formation of viral capsid type B at 10 uM measured after 72 hrs postinfection by electron microscopy; assay type: functional; method in brief: as §2
Human betaherpesvirus 5 [17] = experiment: Antiviral activity against ganciclovir-sensitive HCMV infected in HFF assessed as cleavage of viral DNA concatemer at 30 uM measured after 72 hrs postinfection by […]; assay type: functional, organism-based
Method in brief: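 HFF (1 × 10^6) infected with a GCV-sensitive clinical isolate at MOI 1 in the presence of 30 μM compound. DNA was harvested at 72 h p.i. and separated by PFGE in 1% low-melting agarose (15–110 s, 150 V, 27 h). Cleavage into unit-length genomes was judged after ethidium bromide staining.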

Human betaherpesvirus 5 [18] = experiment: Antiviral activity against ganciclovir-sensitive HCMV infected in HFF assessed as cleavage of viral DNA concatemer at 10 uM measured after 72 hrs postinfection by […]; assay type: functional, organism-based
Method in brief: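 HFF (1 × 10^6) infected with a GCV-sensitive clinical isolate at MOI 1 and treated with 10 μM compound. DNA was isolated 72 h p.i. and run by pulsed-field electrophoresis on 1% low-melting agarose (15–110 s pulses, 150 V, 27 h). Unit-length versus concatemeric DNA was viewed by ethidium bromide staining. Mock- and AD169-infected cells served as controls.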

Human betaherpesvirus 5 [19] = experiment: Antiviral activity against ganciclovir-resistant HCMV infected in HFF assessed as cleavage of viral DNA concatemer at 10 uM measured after 72 hrs postinfection by […]; assay type: functional, organism-based

Row | SMILES | EC50 (Human betaherpesvirus 5 [1]) | Activity (Human betaherpesvirus 5 [2]) | CC50 at 192 h [3] | Activity (Human betaherpesvirus 5 [4]) | EC50 (Human betaherpesvirus 5 [5]) | Ratio CC50/EC50 [6] | Activity (Human betaherpesvirus 5 [7]) | Activity (Human betaherpesvirus 5 [8]) | CC50 at 192 h [9] | Activity (Human betaherpesvirus 5 [10]) | CC50 at 192 h [11] | Activity (Human betaherpesvirus 5 [12]) | Ratio CC50/EC50 [13] | Activity [14] | Activity (Human alphaherpesvirus 3) | Activity (Human alphaherpesvirus 1) | Activity (Human betaherpesvirus 5 [16]) | other results
1 | CC(=O)OC[C@H]1O[C@@H](n2c(Br)nc3c(Cl)c(Cl)c(Cl)cc32)[C@H](OC(C)=O)[C@@H]1OC(C)=O | 0.5 µM | 28.8% | 14.5 µM | 15.3% | 0.33 µM | 121 | 10.7% | 60.5% | 15.1 µM | 24% | 27.9 µM | 0.42% | 55.8 | 70.8% | 26.1% | 76.6% | 60.7% | Activity (Human betaherpesvirus 5 [15]): Active; Activity (Human betaherpesvirus 5 [17]): Active
2 | CC(=O)OC[C@H]1O[C@@H](n2c(Cl)nc3c(Cl)c(Cl)c(Cl)cc32)[C@H](OC(C)=O)[C@@H]1OC(C)=O | 0.15 µM | 13.3% | 19.2 µM | 8.6% | 0.34 µM | 202 | 10.5% | 76.4% | 39.6 µM | 29.9% | 66.7 µM | 0.25% | 445 | 68.3% | 31.1% | – | 61.5% | Activity (Human betaherpesvirus 5 [18]): Active; Activity (Human betaherpesvirus 5 [19]): Active
3 | OC[C@H]1O[C@@H](n2c(Br)nc3cc(Cl)c(Cl)cc32)[C@H](O)[C@@H]1O | 0.47 µM | 21.4% | 136 µM | 13.8% | 0.35 µM | 896 | 13.6% | 67.2% | 88.1 µM | 31.2% | 314 µM | 0.34% | 667 | 41.6% | 31.6% | 46.6% | 55% | –
